# Experimental data taken from ChEMBL document CHEMBL4689842, “EUbOPEN Chemogenomics Library wave 1” (2021).
# How the values were obtained:
# U2OS [1] = assay: Multiplex assay against U2OS; format: toxicity, cell-based; conditions: human
# In short: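 Live cells carried four stains from seeding: Hoechst33342, BioTracker Green Microtubule Cytoskeleton Dye, MitoTracker Red and Annexin V Alexa Fluor 680. They were imaged on a CQ1 microscope at 37°C and 5% CO2 after compound addition. Using CellPathfinder machine-learning gating, cells were split into Hoechst high-intensity objects or normal cells, normal cells into healthy, pyknosed or fragmented nuclei, and pyknosed cells into mitotic or apoptotic; tubulin, mitochondrial-mass and membrane-permeability phenotypes are per cents of healthy-nucleus cells.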
# U2OS [2] = assay: Incucyte cell viability with U2OS; format: toxicity, cell-based; conditions: human, 10 µM, compound concentration 10 uM; further: filed as whole numbers so only -1 and 0 and 1 occur
# [3] = 12 h, 1 µM, compound concentration 1 uM, replicate 1
# [4] = 12 h, 1 µM, compound concentration 1 uM, replicate 2
# [5] = 12 h, 10 µM, compound concentration 10 uM, replicate 1
# [6] = 12 h, 10 µM, compound concentration 10 uM, replicate 2
# [7] = 24 h, 1 µM, compound concentration 1 uM, replicate 1
# [8] = 24 h, 1 µM, compound concentration 1 uM, replicate 2
# [9] = 24 h, 10 µM, compound concentration 10 uM, replicate 1
# [10] = 24 h, 10 µM, compound concentration 10 uM, replicate 2
# [11] = 48 h, 1 µM, compound concentration 1 uM, replicate 1
# [12] = 48 h, 1 µM, compound concentration 1 uM, replicate 2
# [13] = 48 h, 10 µM, compound concentration 10 uM, replicate 1
# [14] = 48 h, 10 µM, compound concentration 10 uM, replicate 2
structure (smiles),measurement,setting,value
Cc1cc2c(cc1N1C(=O)c3cccc4c(CCCO)ccc(c34)C1=O)n(C)c(=O)n2C,Population Apoptotic (%),U2OS [1]; [3],50%
same,Population Fragmented Nuclei (%),U2OS [1]; [3],11%
same,Population Healthy Nuclei (%),U2OS [1]; [3],82%
same,Population Hoechst High Intensity Objects (%),U2OS [1]; [3],6%
same,Population Membrane Permeable-Phenotype (%),U2OS [1]; [3],4%
same,Population Mitochondria Different-Phenotype (%),U2OS [1]; [3],7%
same,Population Mitotic Cells (%),U2OS [1]; [3],50%
same,Population Normal (%),U2OS [1]; [3],93%
same,Population Pyknosed Nuclei (%),U2OS [1]; [3],5%
same,Population Tubulin-Different-Phenotype (%),U2OS [1]; [3],6%
same,Total Cell Count,U2OS [1]; [3],179
same,Population Apoptotic (%),U2OS [1]; [4],0%
same,Population Fragmented Nuclei (%),U2OS [1]; [4],6%
same,Population Healthy Nuclei (%),U2OS [1]; [4],90%
same,Population Hoechst High Intensity Objects (%),U2OS [1]; [4],8%
same,Population Membrane Permeable-Phenotype (%),U2OS [1]; [4],1%
same,Population Mitochondria Different-Phenotype (%),U2OS [1]; [4],22%
same,Population Mitotic Cells (%),U2OS [1]; [4],100%
same,Population Normal (%),U2OS [1]; [4],91%
same,Population Pyknosed Nuclei (%),U2OS [1]; [4],3%
same,Population Tubulin-Different-Phenotype (%),U2OS [1]; [4],24%
same,Total Cell Count,U2OS [1]; [4],104
same,Population Apoptotic (%),U2OS [1]; [5],54%
same,Population Fragmented Nuclei (%),U2OS [1]; [5],11%
same,Population Healthy Nuclei (%),U2OS [1]; [5],72%
same,Population Hoechst High Intensity Objects (%),U2OS [1]; [5],6%
same,Population Membrane Permeable-Phenotype (%),U2OS [1]; [5],16%
same,Population Mitochondria Different-Phenotype (%),U2OS [1]; [5],44%
same,Population Mitotic Cells (%),U2OS [1]; [5],45%
same,Population Normal (%),U2OS [1]; [5],93%
same,Population Pyknosed Nuclei (%),U2OS [1]; [5],15%
same,Population Tubulin-Different-Phenotype (%),U2OS [1]; [5],68%
same,Total Cell Count,U2OS [1]; [5],166
same,Population Apoptotic (%),U2OS [1]; [6],37%
same,Population Fragmented Nuclei (%),U2OS [1]; [6],20%
same,Population Healthy Nuclei (%),U2OS [1]; [6],63%
same,Population Hoechst High Intensity Objects (%),U2OS [1]; [6],9%
same,Population Membrane Permeable-Phenotype (%),U2OS [1]; [6],29%
same,Population Mitochondria Different-Phenotype (%),U2OS [1]; [6],77%
same,Population Mitotic Cells (%),U2OS [1]; [6],62%
same,Population Normal (%),U2OS [1]; [6],90%
same,Population Pyknosed Nuclei (%),U2OS [1]; [6],16%
same,Population Tubulin-Different-Phenotype (%),U2OS [1]; [6],96%
same,Total Cell Count,U2OS [1]; [6],54
same,Population Apoptotic (%),U2OS [1]; [7],38%
same,Population Fragmented Nuclei (%),U2OS [1]; [7],11%
same,Population Healthy Nuclei (%),U2OS [1]; [7],80%
same,Population Hoechst High Intensity Objects (%),U2OS [1]; [7],3%
same,Population Membrane Permeable-Phenotype (%),U2OS [1]; [7],5%
same,Population Mitochondria Different-Phenotype (%),U2OS [1]; [7],18%
same,Population Mitotic Cells (%),U2OS [1]; [7],61%
same,Population Normal (%),U2OS [1]; [7],96%
same,Population Pyknosed Nuclei (%),U2OS [1]; [7],7%
same,Population Tubulin-Different-Phenotype (%),U2OS [1]; [7],10%
same,Total Cell Count,U2OS [1]; [7],176
same,Population Apoptotic (%),U2OS [1]; [8],40%
same,Population Fragmented Nuclei (%),U2OS [1]; [8],7%
same,Population Healthy Nuclei (%),U2OS [1]; [8],87%
same,Population Membrane Permeable-Phenotype (%),U2OS [1]; [8],0%
same,Population Mitochondria Different-Phenotype (%),U2OS [1]; [8],27%
same,Population Mitotic Cells (%),U2OS [1]; [8],60%
same,Population Pyknosed Nuclei (%),U2OS [1]; [8],5%
same,Population Tubulin-Different-Phenotype (%),U2OS [1]; [8],17%
same,Total Cell Count,U2OS [1]; [8],96
same,Population Apoptotic (%),U2OS [1]; [9],59%
same,Population Fragmented Nuclei (%),U2OS [1]; [9],15%
same,Population Healthy Nuclei (%),U2OS [1]; [9],70%
same,Population Hoechst High Intensity Objects (%),U2OS [1]; [9],3%
same,Population Membrane Permeable-Phenotype (%),U2OS [1]; [9],5%
same,Population Mitochondria Different-Phenotype (%),U2OS [1]; [9],35%
same,Population Mitotic Cells (%),U2OS [1]; [9],40%
same,Population Normal (%),U2OS [1]; [9],96%
same,Population Pyknosed Nuclei (%),U2OS [1]; [9],14%
same,Population Tubulin-Different-Phenotype (%),U2OS [1]; [9],38%
same,Total Cell Count,U2OS [1]; [9],159
same,Population Apoptotic (%),U2OS [1]; [10],80%
same,Population Fragmented Nuclei (%),U2OS [1]; [10],18%
same,Population Healthy Nuclei (%),U2OS [1]; [10],62%
same,Population Hoechst High Intensity Objects (%),U2OS [1]; [10],11%
same,Population Membrane Permeable-Phenotype (%),U2OS [1]; [10],41%
same,Population Mitochondria Different-Phenotype (%),U2OS [1]; [10],76%
same,Population Mitotic Cells (%),U2OS [1]; [10],20%
same,Population Normal (%),U2OS [1]; [10],88%
same,Population Pyknosed Nuclei (%),U2OS [1]; [10],18%
same,Population Tubulin-Different-Phenotype (%),U2OS [1]; [10],76%
same,Total Cell Count,U2OS [1]; [10],61
same,Population Apoptotic (%),U2OS [1]; [11],65%
same,Population Fragmented Nuclei (%),U2OS [1]; [11],16%
same,Population Healthy Nuclei (%),U2OS [1]; [11],72%
same,Population Hoechst High Intensity Objects (%),U2OS [1]; [11],3%
same,Population Membrane Permeable-Phenotype (%),U2OS [1]; [11],4%
same,Population Mitochondria Different-Phenotype (%),U2OS [1]; [11],43%
same,Population Mitotic Cells (%),U2OS [1]; [11],35%
same,Population Normal (%),U2OS [1]; [11],96%
same,Population Pyknosed Nuclei (%),U2OS [1]; [11],11%
same,Population Tubulin-Different-Phenotype (%),U2OS [1]; [11],16%
same,Total Cell Count,U2OS [1]; [11],187
same,Population Apoptotic (%),U2OS [1]; [12],66%
same,Population Fragmented Nuclei (%),U2OS [1]; [12],6%
same,Population Healthy Nuclei (%),U2OS [1]; [12],90%
same,Population Hoechst High Intensity Objects (%),U2OS [1]; [12],10%
same,Population Membrane Permeable-Phenotype (%),U2OS [1]; [12],9%
same,Population Mitochondria Different-Phenotype (%),U2OS [1]; [12],49%
same,Population Mitotic Cells (%),U2OS [1]; [12],33%
same,Population Normal (%),U2OS [1]; [12],89%
same,Population Pyknosed Nuclei (%),U2OS [1]; [12],3%
same,Population Tubulin-Different-Phenotype (%),U2OS [1]; [12],28%
same,Total Cell Count,U2OS [1]; [12],103
same,Population Apoptotic (%),U2OS [1]; [13],79%
same,Population Fragmented Nuclei (%),U2OS [1]; [13],20%
same,Population Healthy Nuclei (%),U2OS [1]; [13],53%
same,Population Hoechst High Intensity Objects (%),U2OS [1]; [13],1%
same,Population Membrane Permeable-Phenotype (%),U2OS [1]; [13],12%
same,Population Mitochondria Different-Phenotype (%),U2OS [1]; [13],32%
same,Population Mitotic Cells (%),U2OS [1]; [13],20%
same,Population Normal (%),U2OS [1]; [13],98%
same,Population Pyknosed Nuclei (%),U2OS [1]; [13],25%
same,Population Tubulin-Different-Phenotype (%),U2OS [1]; [13],14%
same,Total Cell Count,U2OS [1]; [13],154
same,Population Apoptotic (%),U2OS [1]; [14],88%
same,Population Fragmented Nuclei (%),U2OS [1]; [14],22%
same,Population Healthy Nuclei (%),U2OS [1]; [14],45%
same,Population Hoechst High Intensity Objects (%),U2OS [1]; [14],8%
same,Population Membrane Permeable-Phenotype (%),U2OS [1]; [14],46%
same,Population Mitochondria Different-Phenotype (%),U2OS [1]; [14],57%
same,Population Mitotic Cells (%),U2OS [1]; [14],11%
same,Population Normal (%),U2OS [1]; [14],91%
same,Population Pyknosed Nuclei (%),U2OS [1]; [14],31%
same,Population Tubulin-Different-Phenotype (%),U2OS [1]; [14],30%
same,Total Cell Count,U2OS [1]; [14],62
same,Growth Rate,"U2OS [2]; 0 h, replicate number 1, timepoint 0 hours",0
same,Growth Rate,"U2OS [2]; 6 h, replicate number 1, timepoint 6 hours",0
same,Growth Rate,"U2OS [2]; 6 h, replicate number 2, timepoint 6 hours",1
same,Growth Rate,"U2OS [2]; 12 h, replicate number 1, timepoint 12 hours",0
same,Growth Rate,"U2OS [2]; 18 h, replicate number 1, timepoint 18 hours",0
same,Growth Rate,"U2OS [2]; 18 h, replicate number 2, timepoint 18 hours",1
same,Growth Rate,"U2OS [2]; 24 h, replicate number 1, timepoint 24 hours",0
